Published values from different studies.
Compare with care: the assays were run in different laboratories.
Observed: cell growth or viability

| SMILES | cell line | technique | time | measurement | result |
| --- | --- | --- | --- | --- | --- |
| CCNCCCn1c2c(c3cc(OC)c(OC)cc3c1=O)C(=O)c1cc3c(nc1-2)OCO3 | RD-ES | MTS | 72 h | IC50 | 0.02 µM |
| O=C(O)c1cccnc1Nc1cccc(C(F)(F)F)c1 | BXPC-3 | SRB | 48 h | GI50 | > 30 µM |
| COc1cc2c3c(n(CCCNCCO)c(=O)c2cc1OC)-c1nc2c(cc1C3=O)OCO2 | RD-ES | MTS | 72 h | IC50 | 0.022 µM |
| Cc1nc(Nc2ccc3c(c2)/C(=C/c2ccccc2)C(=O)N3C)c2ccccc2n1 | B16 | MTT |  | IC50 | 3.56 µM |
| Nc1ccc(/C=C/C(=O)N2CCc3c(oc4c(-c5ccc(F)cc5)cc(-c5ccc(C(=O)N6C[C@@H]7[C@H](C6)C7(F)F)nn5)cc34)C2)cn1 | BXPC-3 | CCK-8 | 72 h | IC50 | > 20 µM |
| COc1cc2c3c(n(CCCN4CCOCC4)c(=O)c2cc1OC)-c1nc2c(cc1C3=O)OCO2 | RD-ES | MTS | 72 h | IC50 | 0.608 µM |
| Cc1nc(Nc2ccc3c(c2)C(C)(C)C(=O)N3)c2ccccc2n1 | B16 | MTT |  | IC50 | 14.8 µM |
| C=CC(=O)NC1CCN(c2ncc3ncnc(Nc4ccc(Oc5ccc6c(c5)ncn6C)c(C)c4)c3n2)CC1 | NCI-H2172 |  |  | EC50 | 6.65 µM |
| Cc1nc(Nc2ccc3c(c2)/C(=C/c2ccccc2Cl)C(=O)N3)c2ccccc2n1 | B16 | MTT |  | IC50 | 3.34 µM |
| O=C(O)c1ccccc1Nc1cccc(C(F)(F)F)c1 | BXPC-3 | SRB | 48 h | GI50 | > 30 µM |
| Nc1ccc(/C=C/C(=O)N2CCc3c(oc4c(-c5ccc(F)cc5)cc(-c5ccc(C(=O)N6CCOCC6)nn5)cc34)C2)cn1 | BXPC-3 | CCK-8 | 72 h | IC50 | > 20 µM |
| C=CC(=O)c1cccnc1Nc1cccc(C(F)(F)F)c1 | BXPC-3 | SRB | 48 h | GI50 | 17.5 µM |
| Cc1sc2c(c1C)C(c1ccc(Cl)cc1)=N[C@@H](CC(=O)NCCCCCCCCNC(=O)COc1cccc3c1C(=O)N(C1CCC(=O)NC1=O)C3=O)c1nnc(C)n1-2 (stereo partly shown) | BXPC-3 | ATP luminescence |  | IC50 | 0.27 µM |
